From ChEMBL document CHEMBL1123347, “Topical nonsteroidal antipsoriatic agents. 1. 1,2,3,4-Tetraoxygenated naphthalene derivatives” (J Med Chem, 1986)

Key:
[1] = Statistical significance, p values as compared to positive control by students t-test; I=Insoluble; assay type: ADME
Procedure, shortened: (§1)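 Same arachidonic acid ear-edema model: 2 mg total topical dose in acetone, given 60 min before arachidonic acid, with 8 animals per group. Edema is measured by ear plug weight 1 h after arachidonic acid. p values come from Student's t-test against the concurrent arachidonic acid positive control. Thresholds are given as + (≤0.05) and so on.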

Mus musculus [2] = experiment: Compound was tested for inhibition of arachidonic acid induced mouse ear edema at 2 mg of dose; I=Insoluble; assay type: functional, organism-based
Procedure, shortened: (§2)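 Mouse ear edema induced by arachidonic acid (dissolved in acetone at 100 mg/mL). Test agent is applied topically in acetone, 2 mg/0.02 mL per total dose, 60 min before arachidonic acid. Ear edema is read 1 h later as the weight gain of an 8-mm-diameter ear plug. It is compared with acetone-only and arachidonic acid-only controls run in the same experiment. n = 8 per group; percent inhibition is reported as mean.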

[3] = Partition coefficient (logP); assay type: physicochemical; conditions: octanol/water
Procedure, shortened: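 Lipophilicity (log P) measured by 1-octanol-coated reversed-phase HPLC. The mobile phase is pH 7.4 PBS saturated with 1-octanol, run on RP-18 or C-18 packing. A second system is linked to the first through overlapping series. For the most lipophilic analogues that could not be detected, log P is calculated from Free-Wilson-derived substituent constants assuming additivity.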

Mus musculus [4] = experiment: Compound was tested for inhibition of arachidonic acid induced mouse ear edema at 2 mg of dose; assay type: functional; procedure, shortened: as §2
[5] = Statistical significance, p values as compared to positive control by students t-test; assay type: ADME; procedure, shortened: as §1
[6] = Statistical significance, p values as compared to positive control by students t-test; NS=Not significant; assay type: ADME; procedure, shortened: as §1

Row | Compound | Significance [1] | inhibition (Mus musculus [2]) | logP [3] | Inhibition (Mus musculus [4]) [%] | Significance [5] | Significance [6]
1 | CCC(=O)Oc1c(Oc2ccccc2)c(Oc2ccccc2)c(OC(=O)CC)c2ccccc12 | Insoluble | Insoluble | 5.8 | – | – | –
2 | COc1c(OC)c(OC(C)=O)c2cc(Cl)ccc2c1OC(C)=O [LONAPALENE] | – | – | 3.26 | 54 | <= 0.001 | –
3 | CC(C)(C)C(=O)Oc1c(Oc2ccccc2)c(Oc2ccccc2)c(OC(=O)C(C)(C)C)c2ccccc12 | Insoluble | Insoluble | 7.8 | – | – | –
4 | CCC(=O)Oc1c(Oc2ccccc2)c(Oc2ccccc2)c(OC(=O)CC)c2cc(Cl)ccc12 | – | – | 6.6 | -15 | – | Not Active
5 | COc1c(OC)c(OC(=O)C(C)(C)C)c2c(Cl)cccc2c1OC(=O)C(C)(C)C | – | – | 6.1 | 6 | – | Not Active
6 | O=C(Oc1c(Oc2ccccc2)c(Oc2ccccc2)c(OC(=O)c2ccccc2)c2ccccc12)c1ccccc1 | Insoluble | Insoluble | 7.9 | – | – | –
7 | CC(C)C(=O)Oc1c(Oc2ccccc2)c(Oc2ccccc2)c(OC(=O)C(C)C)c2cc(Cl)ccc12 | – | – | 7.7 | 0 | – | Not Active
8 | CC(=O)Oc1c(Oc2ccccc2)c(Oc2ccccc2)c(OC(C)=O)c2cc(Cl)ccc12 | – | – | 5.6 | 5 | – | Not Active
9 | COc1c(OC)c(OC(C)=O)c2cc(C#N)ccc2c1OC(C)=O | – | – | 2.28 | 7 | – | Not Active
10 | COc1c(OC)c(OC(=O)C(C)(C)C)c2cc(C)ccc2c1OC(=O)C(C)(C)C | – | – | 6.1 | 11 | – | Not Active
11 | CCCC(=O)Oc1c(OC)c(OC)c(OC(=O)CCC)c2cc(C)c(C)cc12 | – | – | 5.4 | 14 | – | Not Active
12 | CC(C)(C)C(=O)Oc1c(Oc2ccccc2)c(Oc2ccccc2)c(OC(=O)C(C)(C)C)c2cc(Cl)ccc12 | – | Insoluble | 8.7 | – | – | –
13 | CCC(=O)Oc1c(OC(C)C)c(OC(C)C)c(OC(=O)CC)c2cc(Cl)ccc12 | – | – | 5.8 | 16 | – | Not Active
14 | CC(=O)Oc1c(Oc2ccccc2)c(Oc2ccccc2)c(OC(C)=O)c2ccccc12 | Insoluble | Insoluble | 4.8 | – | – | –
15 | O=C(Oc1c(Oc2ccccc2)c(Oc2ccccc2)c(OC(=O)c2ccccc2)c2cc(Cl)ccc12)c1ccccc1 | – | – | 8.7 | -1 | – | Not Active
